In ChEMBL document CHEMBL1125554, “Studies on pyridonecarboxylic acids. 1. Synthesis and antibacterial evaluation of 7-substituted-6-halo-4-oxo-4H-[1,3]thiazeto[3,2-a]quinoline-3-carboxylic acids” (J Med Chem, 1992) one finds MIC data, which are given here for 14 compounds.

Values after ≈ are worked out from the molar mass of the structure shown.

What all share (format): functional
One test relates to Escherichia coli. Put plainly: In vitro antibacterial activity against Escherichia coli NIH JC-2. The method in brief:
(§1)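 MIC (μg/mL) by 2-fold agar dilution on Sensitivity Test agar, following the Japan Society of Chemotherapy MIC Committee method. Inocula were about 10⁶ cfu/mL. Growth was read after 20 h incubation at 37 °C.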

A further test deals with Klebsiella pneumoniae. Put plainly: In vitro antibacterial activity against Klebsiella pneumoniae K-1966. A digest of the protocol: as §1
The next test deals with Pseudomonas aeruginosa. The test can be described thus: In vitro antibacterial activity against Pseudomonas aeruginosa E-2. The method in brief: as §1
For another test, the system named is Shigella flexneri. Put plainly: In vitro antibacterial activity against Shigella flexneri 2a EW-10. The method in brief: as §1
A further test relates to Serratia marcescens. Put plainly: In vitro antibacterial activity against Serratia marcescens IFO 3736. A digest of the protocol: as §1
In the next test the test system is Staphylococcus aureus. The test can be described thus: In vitro antibacterial activity against Staphylococcus aureus 209P JC-1. A digest of the protocol:
as §1

Another test has as its system Micrococcus luteus. The test can be described thus: In vitro antibacterial activity against Micrococcus luteus ATCC 9341. A digest of the protocol: as §1
The mark [1] stands for this setting: Escherichia coli, read-out: MIC.
[2] abbreviates: Klebsiella pneumoniae, read-out: MIC.
Where [3] appears, read: Pseudomonas aeruginosa, read-out: MIC.
The mark [4] stands for this setting: Shigella flexneri, read-out: MIC.
Where [5] appears, read: Serratia marcescens, IFO 3736, read-out: MIC.
Setting [6] is: Staphylococcus aureus, read-out: MIC.
The mark [7] stands for this setting: Micrococcus luteus, ATCC 9341, read-out: MIC.

The term MIC denotes the smallest concentration in the dilution series that meets the test's criterion for growth inhibition. Take `CC1Sc2c(C(=O)O)c(=O)c3cc(Cl)c(N4CCN(C)CC4)cc3n21` (stereo not drawn): the MIC worked out at 0.1 µg/mL (≈ 0.263 µM) with Escherichia coli (setting [1]); 0.025 µg/mL (≈ 0.0658 µM) in the test on Klebsiella pneumoniae (setting [2]); 1.56 µg/mL (≈ 4.11 µM) in the test with Pseudomonas aeruginosa (setting [3]); 0.1 µg/mL (≈ 0.263 µM) in the test with Shigella flexneri (setting [4]); 0.1 µg/mL (≈ 0.263 µM) in the test with Serratia marcescens (setting [5]); 0.2 µg/mL (≈ 0.526 µM) in the test with Staphylococcus aureus (setting [6]). In the test on Micrococcus luteus (setting [7]), the minimal inhibitory concentration (MIC) was 3.13 µg/mL (≈ 8.24 µM).
`CN1CCN(c2cc3c(cc2F)c(=O)c(C(=O)O)c2n3C(c3ccccc3)S2)CC1` (stereo not drawn): the minimum inhibitory concentration (MIC) is 0.2 µg/mL (≈ 0.47 µM) in the test with Escherichia coli (setting [1]); 0.2 µg/mL (≈ 0.47 µM) in the test with Klebsiella pneumoniae (setting [2]); 1.56 µg/mL (≈ 3.67 µM) in the test with Pseudomonas aeruginosa (setting [3]); 0.2 µg/mL (≈ 0.47 µM) in the test on Shigella flexneri (setting [4]); 0.39 µg/mL (≈ 0.917 µM) in the test on Serratia marcescens (setting [5]); 0.39 µg/mL (≈ 0.917 µM) in the test with Staphylococcus aureus (setting [6]). For the same compound, the minimal inhibitory concentration (MIC) with Micrococcus luteus (setting [7]) was determined as 6.25 µg/mL (≈ 14.7 µM).
Regarding `CC1Sc2c(C(=O)O)c(=O)c3cc(F)c(N4CCN(c5ccccc5)CC4)cc3n21` (stereo not drawn), the minimum inhibitory concentration (MIC) in the test on Escherichia coli (setting [1]) is more than 100 µg/mL; in the test with Klebsiella pneumoniae (setting [2]) it was more than 100 µg/mL; in the test with Pseudomonas aeruginosa (setting [3]) it was more than 100 µg/mL; in the test with Shigella flexneri (setting [4]) it was more than 100 µg/mL; with Serratia marcescens (setting [5]) it was more than 100 µg/mL; in the test with Staphylococcus aureus (setting [6]), 3.13 µg/mL (≈ 7.36 µM). In the test with Micrococcus luteus (setting [7]), the minimal inhibitory concentration (MIC) came to 12.5 µg/mL (≈ 29.4 µM).
In the case of `CCN1CCN(c2cc3c(cc2F)c(=O)c(C(=O)O)c2n3C(C)S2)CC1` (stereo not drawn), the MIC came to 0.05 µg/mL (≈ 0.132 µM) in the test with Escherichia coli (setting [1]); 0.05 µg/mL (≈ 0.132 µM) in the test on Klebsiella pneumoniae (setting [2]); 0.78 µg/mL (≈ 2.07 µM) in the test on Pseudomonas aeruginosa (setting [3]); 0.025 µg/mL (≈ 0.0662 µM) with Shigella flexneri (setting [4]); 0.1 µg/mL (≈ 0.265 µM) in the test with Serratia marcescens (setting [5]); 0.1 µg/mL (≈ 0.265 µM) in the test with Staphylococcus aureus (setting [6]). In the test with Micrococcus luteus (setting [7]), the MIC amounted to 1.56 µg/mL (≈ 4.13 µM).
Take `CC(=O)N1CCN(c2cc3c(cc2F)c(=O)c(C(=O)O)c2n3C(C)S2)CC1` (stereo not drawn): the minimal inhibitory concentration (MIC) with Escherichia coli (setting [1]) was 0.78 µg/mL (≈ 1.99 µM); in the test on Klebsiella pneumoniae (setting [2]) it was 0.39 µg/mL (≈ 0.996 µM); in the test with Pseudomonas aeruginosa (setting [3]) it was 6.25 µg/mL (≈ 16 µM); in the test with Shigella flexneri (setting [4]), 0.39 µg/mL (≈ 0.996 µM); in the test with Serratia marcescens (setting [5]), 1.56 µg/mL (≈ 3.99 µM); in the test with Staphylococcus aureus (setting [6]), 0.2 µg/mL (≈ 0.511 µM). For the same compound, the MIC in the test with Micrococcus luteus (setting [7]) was found to be 3.13 µg/mL (≈ 8 µM).
For `CC1Sc2c(C(=O)O)c(=O)c3cc(F)c(N4CCN(Cc5ccc(N)cc5)CC4)cc3n21` (stereo not drawn), the MIC with Escherichia coli (setting [1]) was determined as 0.2 µg/mL (≈ 0.44 µM); with Klebsiella pneumoniae (setting [2]), 0.2 µg/mL (≈ 0.44 µM); in the test on Pseudomonas aeruginosa (setting [3]), 3.13 µg/mL (≈ 6.89 µM); in the test with Shigella flexneri (setting [4]) it was 0.1 µg/mL (≈ 0.22 µM); with Serratia marcescens (setting [5]), 1.56 µg/mL (≈ 3.43 µM); with Staphylococcus aureus (setting [6]), 0.05 µg/mL (≈ 0.11 µM). Also, in the test with Micrococcus luteus (setting [7]), the minimum inhibitory concentration (MIC) amounted to 0.39 µg/mL (≈ 0.858 µM).
Take `CC1Sc2c(C(=O)O)c(=O)c3cc(F)c(N4CCNC(=O)C4)cc3n21` (stereo not drawn): the MIC in the test with Escherichia coli (setting [1]) is 0.39 µg/mL (≈ 1.07 µM); in the test on Klebsiella pneumoniae (setting [2]), 0.2 µg/mL (≈ 0.55 µM); with Pseudomonas aeruginosa (setting [3]) it was 6.25 µg/mL (≈ 17.2 µM); with Shigella flexneri (setting [4]) it was 0.1 µg/mL (≈ 0.275 µM); in the test on Serratia marcescens (setting [5]), 3.13 µg/mL (≈ 8.61 µM); with Staphylococcus aureus (setting [6]), 0.39 µg/mL (≈ 1.07 µM). In the test on Micrococcus luteus (setting [7]), the MIC was determined as 3.13 µg/mL (≈ 8.61 µM).
With `CC(C)N1CCN(c2cc3c(cc2F)c(=O)c(C(=O)O)c2n3C(C)S2)CC1` (stereo not drawn), the MIC in the test on Escherichia coli (setting [1]) was found to be 0.2 µg/mL (≈ 0.511 µM); in the test on Klebsiella pneumoniae (setting [2]), 0.025 µg/mL (≈ 0.0639 µM); in the test with Pseudomonas aeruginosa (setting [3]), 1.56 µg/mL (≈ 3.99 µM); in the test on Shigella flexneri (setting [4]), 0.025 µg/mL (≈ 0.0639 µM); in the test with Serratia marcescens (setting [5]) it was 0.39 µg/mL (≈ 0.996 µM); in the test on Staphylococcus aureus (setting [6]), 0.05 µg/mL (≈ 0.128 µM). Further, in the test with Micrococcus luteus (setting [7]), the MIC amounted to 3.13 µg/mL (≈ 8 µM).
Consider `CC1Sc2c(C(=O)O)c(=O)c3cc(F)c(N4CCCNCC4)cc3n21` (stereo not drawn), for which the MIC turned out to be 0.2 µg/mL (≈ 0.55 µM) in the test on Escherichia coli (setting [1]); 0.2 µg/mL (≈ 0.55 µM) in the test with Klebsiella pneumoniae (setting [2]); 3.13 µg/mL (≈ 8.61 µM) in the test on Pseudomonas aeruginosa (setting [3]); 0.1 µg/mL (≈ 0.275 µM) in the test on Shigella flexneri (setting [4]); 0.39 µg/mL (≈ 1.07 µM) with Serratia marcescens (setting [5]); 0.1 µg/mL (≈ 0.275 µM) in the test with Staphylococcus aureus (setting [6]). Moreover, in the test on Micrococcus luteus (setting [7]), the MIC came to 3.13 µg/mL (≈ 8.61 µM).
Regarding `CC1Sc2c(C(=O)O)c(=O)c3cc(F)c(N4CCCC4)cc3n21` (stereo not drawn), the MIC in the test with Escherichia coli (setting [1]) worked out at 0.2 µg/mL (≈ 0.598 µM); in the test on Klebsiella pneumoniae (setting [2]), 0.1 µg/mL (≈ 0.299 µM); in the test on Pseudomonas aeruginosa (setting [3]), 0.39 µg/mL (≈ 1.17 µM); in the test with Shigella flexneri (setting [4]), 0.1 µg/mL (≈ 0.299 µM); with Serratia marcescens (setting [5]), 0.78 µg/mL (≈ 2.33 µM); in the test on Staphylococcus aureus (setting [6]) it was 0.05 µg/mL (≈ 0.15 µM). In addition, the MIC in the test with Micrococcus luteus (setting [7]) is 0.78 µg/mL (≈ 2.33 µM).
Take `O=C(O)c1c2n(c3cc(N4CCNCC4)c(Cl)cc3c1=O)CS2`: the minimal inhibitory concentration (MIC) was 0.39 µg/mL (≈ 1.11 µM) in the test on Escherichia coli (setting [1]); 0.2 µg/mL (≈ 0.568 µM) in the test with Klebsiella pneumoniae (setting [2]); 6.25 µg/mL (≈ 17.8 µM) in the test on Pseudomonas aeruginosa (setting [3]); 0.1 µg/mL (≈ 0.284 µM) in the test on Shigella flexneri (setting [4]); 0.2 µg/mL (≈ 0.568 µM) in the test on Serratia marcescens (setting [5]); 0.2 µg/mL (≈ 0.568 µM) in the test on Staphylococcus aureus (setting [6]). The minimum inhibitory concentration (MIC) with Micrococcus luteus (setting [7]) is 6.25 µg/mL (≈ 17.8 µM).
With `CC1Sc2c(C(=O)O)c(=O)c3cc(F)c(N4CCSCC4)cc3n21` (stereo not drawn), the minimal inhibitory concentration (MIC) was 0.2 µg/mL (≈ 0.546 µM) in the test on Escherichia coli (setting [1]); 0.2 µg/mL (≈ 0.546 µM) with Klebsiella pneumoniae (setting [2]); 0.39 µg/mL (≈ 1.06 µM) with Pseudomonas aeruginosa (setting [3]); 0.1 µg/mL (≈ 0.273 µM) in the test with Shigella flexneri (setting [4]); 0.39 µg/mL (≈ 1.06 µM) in the test on Serratia marcescens (setting [5]); 0.025 µg/mL (≈ 0.0682 µM) with Staphylococcus aureus (setting [6]). For the same compound, the MIC with Micrococcus luteus (setting [7]) was 0.78 µg/mL (≈ 2.13 µM).
Take `CC1Sc2c(C(=O)O)c(=O)c3cc(F)c(N4CCNCC4)cc3n21` (stereo in doubt; 29a) [ULIFLOXACIN]: the MIC against Escherichia coli is 0.0125 µg/mL (≈ 0.0358 µM); in the test with Klebsiella pneumoniae, 0.006 µg/mL (≈ 0.0172 µM); against Pseudomonas aeruginosa it was 0.2 µg/mL (≈ 0.572 µM); against Shigella flexneri, 0.006 µg/mL (≈ 0.0172 µM); against Serratia marcescens, 0.05 µg/mL (≈ 0.143 µM); with Staphylococcus aureus, 0.05 µg/mL (≈ 0.143 µM). This compound had an MIC against Micrococcus luteus of 0.78 µg/mL (≈ 2.23 µM).
`CC1Sc2c(C(=O)O)c(=O)c3cc(F)c(N4CCNCC4)cc3n21` (stereo in doubt; 29l) [ULIFLOXACIN]: the MIC against Escherichia coli was 0.78 µg/mL (≈ 2.23 µM); in the test on Klebsiella pneumoniae it was 0.39 µg/mL (≈ 1.12 µM); in the test with Pseudomonas aeruginosa it was 1.56 µg/mL (≈ 4.46 µM); in the test with Shigella flexneri, 0.78 µg/mL (≈ 2.23 µM); with Serratia marcescens, 3.13 µg/mL (≈ 8.96 µM); in the test on Staphylococcus aureus, 0.2 µg/mL (≈ 0.572 µM). This compound also returned a minimum inhibitory concentration (MIC) with Micrococcus luteus of 3.13 µg/mL (≈ 8.96 µM).
